Results reported in publication PMC10824272 (Biomedicine & pharmacotherapy = Biomedecine & …, 2023).
Where “and” joins values, the source holds several entries; their conditions need not be identical. Equal entries are not always repeated.

Experiments:
HCT116 cells = test: Cell viability; type: cell-based, human; conditions: claudin-1 deficient HCT116 cells; 72 hours
Procedure, shortened: (§1)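 Cells maintained in RPMI plus 10% FBS. Viability read with PrestoBlue reagent per kit protocol after 72 h exposure to test compound.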

normal IEC-6 cells = test: Cell viability; type: cell-based; conditions: 72 hours
Procedure, shortened: as §1

SW620 cells = test: Anoikis-induced apoptosis assay; type: cell-based; conditions: claudin-1 overexpressed SW620
SW620^1C cells = test: Anoikis-induced apoptosis assay; type: cell-based, human; conditions: claudin-1 knockdown SW620^1C
Procedure, shortened: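 Anoikis induced by plating cells on poly-HEMA-coated culture plates. Apoptosis quantified with a cell death detection ELISA. Parental lines were cultured in RPMI with 10% FBS. Claudin-1-overexpressing SW480 and claudin-1-knockdown SW620 derivatives were used.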

[1] = system: SW480^cld1 xenograft tumor; test: Subcutaneous xenograft tumor study; type: in vivo, athymic nude mice
Procedure, shortened: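 Cells implanted subcutaneously in athymic nude mice, n = 5 per group, vehicle controls. For SW480cld1 with I-6, once-weekly dosing started 10 days after implantation, once tumors were palpable, for two weeks. Caliper volume over time, formula […]. Ki67 and cleaved PARP by IHC. Behavior and body weight monitored.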

SW620 xenograft tumor = test: Subcutaneous xenograft tumor study; type: in vivo, athymic nude mice
[2] = Metabolic stability, phase I; type: in vitro ADME, human
Procedure, shortened: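 Phase I stability in human liver microsomes (20 mg/ml stock), 100 mM potassium phosphate pH 7.4, 10 mM MgCl2, 2 mM NADPH. Mix pre-incubated 10 min at 37 °C. Output is percent parent remaining per time point. Elimination rate constant taken from first-order plot of ln area ratio versus time.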

human claudin-1 = molecular target: T1, human claudin-1 (Homo sapiens, UniProt O95832); test: Microscale thermophoresis; type: binding
T1 sequence (O95832 1-211): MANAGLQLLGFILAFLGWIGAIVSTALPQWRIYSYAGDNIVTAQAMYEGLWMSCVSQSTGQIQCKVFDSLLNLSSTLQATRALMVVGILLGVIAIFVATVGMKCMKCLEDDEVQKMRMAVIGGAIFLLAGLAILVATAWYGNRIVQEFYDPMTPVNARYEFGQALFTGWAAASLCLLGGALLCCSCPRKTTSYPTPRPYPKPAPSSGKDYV

[3] = system: pSrc, pAkt, Bcl2, Bcl-xL, survivin, cleaved PARP in SW620 and SW480^cld1 cells; test: Immunoblotting of signaling and apoptosis markers; type: cell-based, human; conditions: PDS-0330 12.5 and 25μM
Procedure, shortened: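 Treated cells (vehicle or 12.5 and 25 μM) lysed. 10–30 μg protein per lane resolved by SDS-PAGE and immunoblotted, with enhanced chemiluminescence detection on film. Antibodies included p-Src (Tyr416), pAkt and total Akt, with GAPDH or β-actin as loading reference.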

[4] = Solubility in aqueous buffers; type: physicochemical; conditions: dissolved in DMSO to 135 μM for MST
[5] = PDS-0330 5mg/Kg and 10mg/Kg vs vehicle

SMILES: O=C(NC(=S)Nc1ccc(-c2nc3ccccc3o2)cc1)c1ccc2ccccc2c1 [PDS-0330, N-((4-(benzo[d]oxazol-2-yl)phenyl)carbamothioyl)-2-naphthamide]
- effect on cell growth/survival (HCT116 cells): no effect
- effect on cell growth/survival (normal IEC-6 cells): no effect
- resistance to anoikis (SW620 cells): dramatically reduced the resistance to anoikis
- resistance to anoikis (SW620^1C cells): not affecting
- apoptosis in tumors (cleaved PARP, BclxL, survivin) ([1]; PDS-0330 5mg/Kg and 10mg/Kg): increase in apoptosis
- proliferation in tumors (Ki67) ([1]; PDS-0330 5mg/Kg and 10mg/Kg): reduced proliferation
- tumor volume and weight [1, 5]: significant reduction
- apoptosis in tumors (cleaved PARP, BclxL, survivin) (SW620 xenograft tumor; PDS-0330 5mg/Kg and 10mg/Kg): increase in apoptosis
- proliferation in tumors (Ki67) (SW620 xenograft tumor; PDS-0330 5mg/Kg and 10mg/Kg): reduced proliferation
- tumor volume and weight (SW620 xenograft tumor; [5]): significant reduction
- tumor volume, combination with 5-FU (SW620 xenograft tumor; PDS-0330 and 5-FU in combination vs either alone): substantial reduction
- drug remaining after 60 min ([2]; HLM, phase I metabolism, 60 min): 90%
- metabolism in the presence of HLM ([2]; phase I): < 15%
- Hill coefficient (human claudin-1; 37°C): ~ 5 and 4.5
- Kd (human claudin-1; binding affinity, 37°C, fit to Hill-Langmuir equation): 44.9 ± 5.6 µM
- Kd (human claudin-1; equilibrium dissociation constant (Kd), Cy3-labeled human claudin-1, 25 °C, eight independent acquisitions): 22.9 ± 3 µM
- binding affinity to other claudin subtypes, fold lower than claudin-1 (human claudin-1; human claudin-19 and mouse claudin-4 vs human claudin-1): ~ 4 fold
- Akt activation [3]: suppressing Akt activation
- Bcl-2 and Bcl-xL expression [3]: inhibiting
- anti-apoptotic proteins Bcl2, Bcl-xL and Survivin ([3]; SW480^cld1 and SW620): decrease
- apoptotic protein cleaved PARP ([3]; SW480^cld1 and SW620): increase
- Src phosphorylation ([3]; SW620 and SW480^cld1): prevents Src phosphorylation
- solubility in aqueous buffers [4]: limited solubility
